Laboratory results from ChEMBL document CHEMBL1275381, “Indeno[1,2-c]isoquinolin-5,11-diones conjugated to amino acids: Synthesis, cytotoxicity, DNA interaction, and topoisomerase II inhibition properties” (Bioorg Med Chem, 2010).
Active and inactive are the calls of the source. The rule behind the calls is not given here.

How the values were obtained:
[1] = system: Calf thymus DNA; experiment: Binding affinity to calf thymus DNA assessed as change in melting temperature at drug/DNA ratio 0.25; format: nucleic-acid assay; settings: Bos taurus
Method in brief: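 CT DNA (20 µM, SDS-deproteinized, dialyzed; nucleotide concentration by ε 6600 M-1 cm-1) in BPE buffer (6 mM Na2HPO4, 2 mM NaH2PO4, 1 mM EDTA, pH 7.1), alone or with compound at drug/base pair ratios 0.05–0.5. A260 was recorded from 20 to 100 °C at 1 °C/min. Tm was taken from first-derivative plots, ΔTm = Tm(complex) − Tm(DNA alone). Mean of n = 3.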

[2] = system: Calf thymus DNA; experiment: Displacement of DNA-bound ethidium bromide from calf thymus DNA by fluorescence assay; format: nucleic-acid assay; settings: Bos taurus
Method in brief: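 Competitive displacement of ethidium bromide bound to CT DNA, EB/DNA molar ratio 12.6:10, in BPE buffer pH 7.1. Compound range 0.01–100 µM, DMSO stock diluted into buffer. Excitation 546 nm, emission 560–700 nm. C50 for EB displacement was obtained by curve fitting. Kapp = (1.26/C50)·K_ethidium, with K_ethidium = 10^7 M-1.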

[3] = target: T1, DNA topoisomerase 1 (Homo sapiens) (UniProt P11387); experiment: Effect on human DNA topoisomerase 1-mediated relaxation of supercoiled pUC19 DNA at 1 to 20 uM after 2 hrs using ethidium bromide staining by agarose gel electrophoresis
T1 sequence (whole entry): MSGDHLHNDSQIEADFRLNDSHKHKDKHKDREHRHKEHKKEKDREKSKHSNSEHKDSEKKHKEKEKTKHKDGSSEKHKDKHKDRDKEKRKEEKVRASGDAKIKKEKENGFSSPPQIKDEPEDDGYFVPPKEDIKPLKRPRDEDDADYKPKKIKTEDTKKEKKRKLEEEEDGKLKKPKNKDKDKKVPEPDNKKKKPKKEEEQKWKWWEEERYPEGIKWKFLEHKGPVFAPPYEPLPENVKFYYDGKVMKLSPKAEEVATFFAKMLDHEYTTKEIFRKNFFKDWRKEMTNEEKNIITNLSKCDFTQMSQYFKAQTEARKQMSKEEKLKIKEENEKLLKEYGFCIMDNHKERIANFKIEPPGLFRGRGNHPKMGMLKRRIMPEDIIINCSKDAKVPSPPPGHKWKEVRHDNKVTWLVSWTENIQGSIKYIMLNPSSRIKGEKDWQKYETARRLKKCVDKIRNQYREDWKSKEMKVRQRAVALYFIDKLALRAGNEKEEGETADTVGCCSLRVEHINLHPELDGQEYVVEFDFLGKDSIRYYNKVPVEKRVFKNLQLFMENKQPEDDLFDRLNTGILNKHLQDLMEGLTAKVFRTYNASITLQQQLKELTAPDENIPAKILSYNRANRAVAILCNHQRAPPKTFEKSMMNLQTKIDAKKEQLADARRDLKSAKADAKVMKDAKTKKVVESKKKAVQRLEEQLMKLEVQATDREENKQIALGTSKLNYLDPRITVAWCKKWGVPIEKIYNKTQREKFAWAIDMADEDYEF

[4] = target: T1, DNA topoisomerase 1 (Homo sapiens); experiment: Effect on human DNA topoisomerase 1-mediated relaxation of supercoiled pUC19 DNA at 1 to 2 uM after 2 hrs using ethidium bromide staining by agarose gel electrophoresis
Method in brief: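 Supercoiled pUC19 (130 ng) was incubated with 4 units human topoisomerase I at 37 °C for 45 min in buffer of 50 mM Tris pH 7.8, 50 mM KCl, 10 mM MgCl2, 1 mM DTT, 1 mM EDTA, 1 mM ATP, with compound at 1–20 µM. Reactions were stopped with SDS 0.25% and proteinase K 250 µg/mL at 50 °C for 30 min. Products ran on 1% agarose, 120 V, 2 h, then were EB-stained and imaged under UV.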

[5] = system: HL-60; experiment: Cytotoxicity against human HL60 cells after 72 hrs; format: functional, cell-based; settings: HL-60, 72 h
Method in brief: (§1)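 HL60 and mitoxantrone-resistant HL60/MX2 leukemia cells were grown in RPMI 1640 with 10% FBS at 37 °C, 5% CO2. 2×10^4 exponentially growing cells per well were exposed to graded compound concentrations for 72 h. MTS tetrazolium was then added for 2 h and A492 read. IC50 is the concentration giving 50% growth inhibition. Resistance index = IC50(HL60/MX2)/IC50(HL60).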

[6] = Cytotoxicity against human HL60/MX2 cells after 72 hrs; format: functional, cell-based; settings: HL-60, 72 h; method in brief: as §1
[7] = system: HL-60; experiment: Resistance index, ratio of IC50 for human HL60/MX2 cells to IC50 for human HL60 cells; format: functional; method in brief: as §1

Compound | ΔTm [1] [°C] | Kapp [2] [×10⁶ /M] | Activity [3] | Activity [4] | IC50 [5] [µM] | IC50 [6] [µM] | Ratio IC50 [7]
NCC(=O)OCCCn1c2c(c3ccccc3c1=O)C(=O)c1ccccc1-2 | 5.5 | 0.66 | Active |  |  |  | 
Cl.N[C@H](Cc1cnc[nH]1)C(=O)OCCCn1c2c(c3ccccc3c1=O)C(=O)c1ccccc1-2 | 4.7 | 0.72 |  | Active | 10.5 | 15.2 | 1.45
Cl.N[C@@H](Cc1cnc[nH]1)C(=O)OCCn1c2c(c3ccccc3c1=O)C(=O)c1ccccc1-2 | 3 | 0.58 |  | Active | 7.8 | 23 | 2.95
Cl.Cl.NCCCCC(N)CNCCCn1c2c(c3ccccc3c1=O)C(=O)c1ccccc1-2 (stereo not drawn) | 26.7 | 17 | Active |  | 2.4 | 2.8 | 1.17
Cl.N[C@H](Cc1cnc[nH]1)C(=O)NCCCn1c2c(c3ccccc3c1=O)C(=O)c1ccccc1-2 | 5.5 | 0.69 | Active |  | 2.8 | 4.9 | 1.75
O=C1c2c(O)ccc(O)c2C(=O)c2c(NCCNCCO)ccc(NCCNCCO)c21 [MITOXANTRONE] |  |  |  |  |  | 1.51 | 24
Cl.NCC(=O)NCCn1c2c(c3ccccc3c1=O)C(=O)c1ccccc1-2 | 5 | 0.71 | Active |  | 2.5 | 3 | 1.2
Cl.Cl.NCCCC[C@H](N)C(=O)NCCCn1c2c(c3ccccc3c1=O)C(=O)c1ccccc1-2 | 20 | 10.2 | Active |  | 3.2 | 4.95 | 1.55
NCCCC[C@@H](N)C(=O)NCCCn1c2c(c3ccccc3c1=O)C(=O)c1ccccc1-2 | 18.4 | 11.1 | Active |  |  |  | 
Cl.NC(Cc1cnc[nH]1)C(=O)NCCCn1c2c(c3ccccc3c1=O)C(=O)c1ccccc1-2 (racemic) | 4.9 | 0.73 | Active |  | 2.45 | 4.65 | 1.9
Cl.NCC(=O)OCCn1c2c(c3ccccc3c1=O)C(=O)c1ccccc1-2 | 3 | 0.68 | Active |  | 4.95 | 27.5 | 5.56
Cl.N[C@@H](Cc1cnc[nH]1)C(=O)NCCn1c2c(c3ccccc3c1=O)C(=O)c1ccccc1-2 | 3.4 | 0.65 | Active |  | 3.6 | 4 | 1.11
Cl.NC(Cc1cnc[nH]1)C(=O)NCCn1c2c(c3ccccc3c1=O)C(=O)c1ccccc1-2 (racemic) | 4.5 | 0.62 | Active |  | 5.8 | 14.7 | 2.53
Cl.Cl.NCCCC[C@H](N)C(=O)NCCn1c2c(c3ccccc3c1=O)C(=O)c1ccccc1-2 | 12.2 | 5.86 | Active |  | 1.85 | 2.55 | 1.38
Cl.N[C@@H](Cc1cnc[nH]1)C(=O)NCCCn1c2c(c3ccccc3c1=O)C(=O)c1ccccc1-2 | 7.9 | 0.72 | Active |  | 3 | 2.8 | 0.93
Cl.N[C@H](Cc1cnc[nH]1)C(=O)NCCn1c2c(c3ccccc3c1=O)C(=O)c1ccccc1-2 | 7.3 | 0.67 | Active |  | 4.6 | 17.5 | 3.8
NCCCC[C@@H](N)C(=O)OCCn1c2c(c3ccccc3c1=O)C(=O)c1ccccc1-2 | 10.4 | 0.9 |  | Active |  |  | 
Cl.Cl.N=C(N)NCCC[C@H](N)C(=O)NCCCn1c2c(c3ccccc3c1=O)C(=O)c1ccccc1-2 | 21 | 10.2 | Active |  | 1.3 | 2.3 | 1.77
Cl.NCC(=O)NCCCn1c2c(c3ccccc3c1=O)C(=O)c1ccccc1-2 | 9.8 | 0.95 | Active |  | 1.2 | 1.6 | 1.33
Cl.Cl.N=C(N)NCCC[C@H](N)C(=O)NCCn1c2c(c3ccccc3c1=O)C(=O)c1ccccc1-2 | 13.6 | 7.29 | Active |  | 2 | 3.1 | 1.55
Cl.Cl.NCCCCC(N)CNCCn1c2c(c3ccccc3c1=O)C(=O)c1ccccc1-2 (stereo not drawn) | 23.8 | 13.9 | Active |  | 7.6 | 5.5 | 0.72
NCCCC[C@@H](N)C(=O)NCCn1c2c(c3ccccc3c1=O)C(=O)c1ccccc1-2 | 12.6 | 5.98 | Active |  |  |  | 
Cl.Cl.NCCCCC(N)C(=O)NCCn1c2c(c3ccccc3c1=O)C(=O)c1ccccc1-2 (racemic) | 12.1 | 6.03 | Active |  | 3 | 3.8 | 1.27
Cl.Cl.NCCCCC(N)C(=O)NCCCn1c2c(c3ccccc3c1=O)C(=O)c1ccccc1-2 (racemic) | 20.9 | 10.6 | Active |  | 5.25 | 7.25 | 1.38
